Measurements published in ChEMBL document CHEMBL1129557, “Aryl phosphoramidate derivatives of d4T have improved anti-HIV efficacy in tissue culture and may act by the generation of a novel intracellular metabolite” (J Med Chem, 1996).

Assays:
CCRF-CEM [1] = assay: Cytotoxic concentration against CEM cells (in vitro); type: functional; details: Homo sapiens
Summary of the method: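 Mock-infected CEM cultures exposed to compound dilutions alongside the antiviral assay and scored at day 4. CC₅₀ is the concentration reducing cell number by 50%.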

CCRF-CEM [2] = assay: Activity against HIV-1 in CEM cells (in vitro); type: functional, cell-based; details: Homo sapiens
Summary of the method: (§1)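 Cells at 5 × 10⁵/mL infected with HIV-1 (IIIB) or HIV-2 (ROD) at about 100 CCID50/mL, then mixed with dilutions of test compound. After 4 days, giant cell formation scored microscopically. EC₅₀ is the concentration cutting giant cells by 50%. Mean of two to four independent experiments.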

CCRF-CEM [3] = assay: Activity against HIV-2 in CEM cells (in vitro); type: functional, cell-based; details: Homo sapiens; summary of the method: as §1
MT4 [4] = assay: Activity against HIV-1 in MT-4 cells (in vitro); type: functional, cell-based; details: Homo sapiens
Summary of the method: (§2)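 MT-4 cells at 5 × 10⁵/mL infected with HIV-1 (IIIB) or HIV-2 (ROD) at about 100 CCID50/mL and exposed to compound dilutions. After 5 days, viable cells counted by trypan blue staining. EC₅₀ is the concentration protecting cells against viral cytopathogenicity by 50%. Mean of two to four independent experiments.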

MT4 [5] = assay: Activity against HIV-2 in MT-4 cells (in vitro); type: functional, cell-based; details: Homo sapiens; summary of the method: as §2
MT4 [6] = assay: Cytotoxic concentration against MT-4 cells (in vitro); type: functional; details: Homo sapiens
Summary of the method: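 Mock-infected MT-4 cultures (5 × 10⁵ cells/mL) exposed to compound dilutions for 5 days. Viable cells counted by trypan blue. CC₅₀ is the concentration reducing viable cell number by 50%.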

CEM-TK(-) (Homo sapiens) = assay: Activity against HIV-1 in CEM/TK cells (in vitro)
CCRF-CEM [7] = assay: Compound was tested for activity against HIV-2 in CEM cells; type: functional, cell-based; details: Homo sapiens; summary of the method: as §1

| Compound | EC50 (CCRF-CEM [2]) [nM] | EC50 (CCRF-CEM [3]) [nM] | EC50 (CEM-TK(-) (Homo sapiens)) [nM] | EC50 (CCRF-CEM [7]) [nM] | CC50 (CCRF-CEM [1]) [µM] | EC50 (MT4 [4]) [nM] | EC50 (MT4 [5]) [nM] | CC50 (MT4 [6]) [µM] |
| --- | --- | --- | --- | --- | --- | --- | --- | --- |
| Cc1cn([C@H]2C=C[C@@H](CO)O2)c(=O)[nH]c1=O [STAVUDINE] | 800 | 775 | 33300 |  | 174 | 651 | 770 | 19 |
| COC(=O)C(Cc1ccccc1)NP(=O)(OCC1C=CC(n2cc(C)c(=O)[nH]c2=O)O1)Oc1ccccc1 (stereo not drawn) | 800 | 1350 | 330 |  | 216 | 190 | 380 | 34.1 |
| COC(=O)CNP(=O)(OCC1C=CC(n2cc(C)c(=O)[nH]c2=O)O1)Oc1ccccc1 (stereo not drawn) | 6000 | 6000 | 7000 |  | > 250 | 1340 | 6710 | > 250 |
| COC(=O)C(CC(C)C)NP(=O)(OCC1C=CC(n2cc(C)c(=O)[nH]c2=O)O1)Oc1ccccc1 (stereo not drawn) | 1100 |  | 400 | 2230 | > 250 | 200 | 470 | 61.5 |
| COC(=O)C(CCSC)NP(=O)(OCC1C=CC(n2cc(C)c(=O)[nH]c2=O)O1)Oc1ccccc1 (stereo not drawn) | 600 | 800 | 330 |  | > 250 | 230 | 380 | 22 |
| Cc1cn([C@H]2C[C@H](N=[N+]=[N-])[C@@H](CO)O2)c(=O)[nH]c1=O [ZIDOVUDINE] |  |  | > 100000 |  | > 500 |  |  | 6 |
| COC(=O)C(C)NP(=O)(OC[C@@H]1C=C[C@H](n2cc(C)c(=O)[nH]c2=O)O1)Oc1ccccc1 (stereo partly drawn) | 182 | 200 | 75 |  | 100 | 66.5 | 67 | > 100 |

The next lines start with results.

| EC50 (CCRF-CEM [2]) [nM] | EC50 (CCRF-CEM [3]) [nM] | EC50 (CEM-TK(-) (Homo sapiens)) [nM] | EC50 (CCRF-CEM [7]) [nM] | Compound | CC50 (CCRF-CEM [1]) [µM] | EC50 (MT4 [4]) [nM] | EC50 (MT4 [5]) [nM] | CC50 (MT4 [6]) [µM] |
| --- | --- | --- | --- | --- | --- | --- | --- | --- |
| 150 | 150 | 110 |  | COC(=O)C(C)NP(=O)(OC[C@@H]1C=C[C@H](n2cc(C)c(=O)[nH]c2=O)O1)Oc1cccc(C(F)(F)F)c1 (stereo partly drawn) | 29.8 | 46 | 110 | 9.75 |
| 2500 | 3700 | 8500 |  | COC(=O)C(C)NP(=O)(OCC1C=CC(n2cc(C)c(=O)[nH]c2=O)O1)Oc1c(F)c(F)c(F)c(F)c1F (stereo not drawn) | 115 | 1720 | 4070 | 82.2 |
| 70 | 160 | 60 |  | CCc1ccc(OP(=O)(NC(C)C(=O)OC)OCC2C=CC(n3cc(C)c(=O)[nH]c3=O)O2)cc1 (stereo not drawn) | 60 | 57 | 63 | > 100 |
| 40 | 55 | 25 |  | COC(=O)C(C)NP(=O)(OCC1C=CC(n2cc(C)c(=O)[nH]c2=O)O1)Oc1ccc(Br)cc1Br (stereo not drawn) | 16 |  |  |  |
| 12500 | 12500 | 4000 |  | COC(=O)C(NP(=O)(OCC1C=CC(n2cc(C)c(=O)[nH]c2=O)O1)Oc1ccccc1)C(C)C (stereo not drawn) | > 250 | 3580 | 11200 | > 250 |
| 48000 | 240000 | 48000 |  | CCOP(=O)(NC(C)C(=O)OC)OCC1C=CC(n2cc(C)c(=O)[nH]c2=O)O1 (stereo not drawn) | > 250 | 28500 | 62500 | > 250 |
| 20000 | 50000 | > 250000 |  | COC(=O)C(C)NP(=O)(OC)OCC1C=CC(n2cc(C)c(=O)[nH]c2=O)O1 (stereo not drawn) | > 250 | 25400 | 50900 | > 250 |
| 110 | 150 | 110 |  | COC(=O)C(C)NP(=O)(OCC1C=CC(n2cc(C)c(=O)[nH]c2=O)O1)Oc1cc(Cl)cc(Cl)c1 (stereo not drawn) | 26.9 | 37 | 120 | 10.5 |
